High-throughput results deposited in PubChem by The Scripps Research Institute Molecular Screening Center.
TAAR1 antagonist: antagonists of human TAAR1 | hit rate 1.5% among 360,000 | Q96RJ0 | AID 624466 | inhibition, % at 3 µM | CHO RD-HGA16 TAAR1, Fluo-8 calcium fluorescence, antagonist;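 active = inhibition above a per-plate cutoff, the mean inhibition of test compounds on that plate plus 3 SD, cut at about 49% in these data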
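Test system – hTAAR1-expressing CHO RD-HGA16 cells, Gα16-coupled · Reagent – β-PEA at EC80 concentration, post-compound challenge · Compound dosing – 3 µM, single point · Timing – 140 s kinetic read after compound, 140 s after agonist · Detection – Fluo-8 intracellular calcium dye fluorescence, real-time kinetic reads · Control set – DMSO and EC80 PEA controls · Repeats – n of 1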
TAAR1 ag: agonists of human TAAR1; Q96RJ0; CHO RD-HGA16 TAAR1, Fluo-8 calcium fluorescence; vehicle wells 0%, saturating PEA agonist 100%; hit rate 0.99% among 360,000; activation, % at 3 µM;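 active = activation above the mean activation of all test compounds in the run plus 3 SD, cut at about 38% in these data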
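System: CHO-derived RD-HGA16 cells with stable Gα16 and human TAAR1 / Times: 17-24 h plating, Fluo-8 75 min 37 °C, 30 min RT / Technique: calcium-sensitive Fluo-8 signal, excitation 470-495, emission 515-575 nm / Measure: % activation relative to PEA EC100 response / Benchmarks: DMSO and PEA EC100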
OX1R antag-1: antagonists of human orexin 1 receptor (OX1R). inhibition, % at 6.6 µM. OX1R-expressing cells, FRET antagonist read-out. hit rate 1.8% among 330,000. O43613. AID 485270; in the data active = inhibition mostly above about 38%, no sharp cut-off; inactive = mostly below about 40%
GPR7 antagonist: blocks human GPR7 receptor signaling; GPR7-expressing cells, fluorescence antagonist assay; hit rate 1.1% among 290,000; inhibition, % at 4.4 µM; AID 1861; in the data active = inhibition above about 16%, passing the limit was not always enough;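 also: cells stimulated with the agonist NPW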
Target sequence (P48145 whole entry, looked up): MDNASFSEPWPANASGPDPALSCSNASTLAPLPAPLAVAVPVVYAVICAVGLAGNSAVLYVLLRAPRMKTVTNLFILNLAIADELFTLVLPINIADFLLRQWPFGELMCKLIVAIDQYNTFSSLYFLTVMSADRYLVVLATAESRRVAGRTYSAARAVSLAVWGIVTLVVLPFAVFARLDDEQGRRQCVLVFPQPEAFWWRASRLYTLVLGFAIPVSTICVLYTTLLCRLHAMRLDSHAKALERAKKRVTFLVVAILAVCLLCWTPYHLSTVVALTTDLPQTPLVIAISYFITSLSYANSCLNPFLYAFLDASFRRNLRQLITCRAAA
OX1R antag-2: blocks the human orexin 1 receptor. O43613. CHO/OX1R cells, Fluo-8 calcium fluorescence, orexin A. inhibition, % at 5 µM. hit rate 0.43% among 330,000;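 active = inhibition above its plate's threshold, mean inhibition of all tested compounds on the plate plus 3 SD, cut at about 37% in these data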
CHO parental Ca: signal in parental CHO cells, OX1R antagonist counter-screen | parental CHO-K1, ATP-induced calcium, Fluo-8 fluorescence | inhibition, % at 5.6 µM | hit rate 0.63% among 330,000 | AID 463079;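 active = inhibition above that plate's mean sample inhibition plus 3 SD, cut at about 26% in these data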
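test system = CHO parental line | reagent = ATP stimulus | measured by = intracellular calcium via Fluo-8 no-wash fluorescent dye | control set = ATP and no-ATP DMSO wells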
Numbers stand for hits; i = inactive; nt = not tested or not shown. Sampled rows, rich in hits. Any-hit rate of the full collection: about 4.5%.

SMILES	TAAR1 antagonist	TAAR1 ag	OX1R antag-1	GPR7 antagonist	OX1R antag-2	CHO parental Ca
O=C1CSc2ccc(C(=O)Nc3cccc(S(=O)(=O)Nc4ccc(Br)cc4)c3)cc2N1	i	i	i	i	i	34
Cc1c(/C=N/NC(=O)c2sc3ccccc3c2Cl)cnn1C	i	i	48	i	i	i
CCOC(=O)c1cnc2ccc(OCC)cc2c1N1CCN(C)CC1	i	i	i	i	i	i
CC(C)Cn1c(N)c(C(=O)COC(=O)/C=C/c2ccccc2)c(=O)n(C)c1=O	i	i	i	nt	i	78
Cc1ccc(OCC(=O)N2CCc3ccccc3C2)c(C)c1	i	42.0	i	i	i	i
CNc1ccc2c3c(cccc13)C(=O)N(C)C2=O	i	157.0	i	i	87.9	78.6
CCn1c(SCC(=O)NC2CCCc3ccccc32)nnc1-c1cccs1 (configuration not stated)	i	i	70.4	i	i	i
Cc1cc(C)cc(NC(=O)c2cccc3c2C(=O)N(C2CCCCC2)C3)c1	nt	nt	i	i	i	i
CCCCCNc1ncnc2c(C)[nH]nc12	i	i	nt	nt	nt	nt
COc1ccc(NC(=O)N(C)C[C@@H]2Oc3cc(C#CCN(C)C)ccc3S(=O)(=O)N([C@H](C)CO)C[C@H]2C)cc1	i	i	nt	nt	nt	nt
O=C(NCC1CCCCC1)c1ccc([N+](=O)[O-])cc1	i	i	i	i	i	i
CCc1ccc(N2C(=O)CN(Cc3cc(OC)c(OC)c(OC)c3)C2=S)cc1	i	i	i	i	i	i
O=C(C[n+]1ccc(C(=O)c2ccccc2)cc1)Nc1ccccc1OC(F)F	i	i	46.0	nt	i	i
O=C(Nc1nc(-c2cccs2)c(C(=O)C(F)(F)F)s1)c1ccccc1	i	i	60	i	i	i
O=C(CCCN1C(=O)S/C(=C\c2ccccc2)C1=O)NNC(=O)c1ccccc1O	i	i	56	i	i	i
CCN(CC(=O)NCc1cccs1)C(=O)c1ccc([N+](=O)[O-])o1	i	i	64	nt	i	i
OC(Cn1ccnc1)c1ccc(Cl)cc1Cl (configuration not stated)	i	i	i	i	i	i
COc1ccccc1-c1noc2c1C(=O)N(Cc1cn(-c3ccccc3OC)nn1)CC2	i	i	nt	nt	nt	nt
CN1[C@@H](Cc2ccccc2)COc2cc(N3CCSCC3)ccc2S1(=O)=O	i	i	nt	nt	nt	nt
C[n+]1c(/C=C/c2ccc(O)cc2)ccc2ccccc21	i	i	73.2	i	i	i
CCCCc1ccc(S(=O)(=O)NCCCN2CCCC2=O)cc1	i	i	i	i	i	i
COc1ccc(OC)c(C(c2nnnn2C2CCCC2)N2CCN(c3ccccc3F)CC2)c1 (configuration not stated)	i	i	i	28	i	i
O=[N+]([O-])c1cc2c(cc1/C=N/n1cnnc1)OCO2	i	i	76.6	i	i	i
N=C(N)c1ccc(/C=C/c2ccc(C(=N)N)cc2O)cc1	i	i	46	i	i	i
O=C(Cc1cn(Cc2ccccc2)c2ccccc12)Nc1ccc(Nc2cccnc2)c(Br)c1	i	i	nt	nt	nt	nt
SMILES	TAAR1 antagonist	TAAR1 ag	OX1R antag-1	GPR7 antagonist	OX1R antag-2	CHO parental Ca
Cc1ccc(C(=O)N/N=C/c2ccc(OC(=O)c3ccccc3Cl)cc2)cn1	i	i	i	i	i	i
CC(C)N(C(=O)Cn1cc(S(=O)(=O)CC(=O)NCc2ccc(F)cc2)c2ccccc21)C(C)C	i	i	i	i	i	i
CCOc1ccc(NC(=O)C(=O)NCCN2CCN(S(=O)(=O)c3ccc(C)cc3)CC2)cc1	i	i	i	i	i	i
C[C@@H]1CN([C@@H](C)CO)C(=O)CCCn2nncc2CO[C@H]1CN(C)S(C)(=O)=O	i	i	nt	nt	nt	nt
COc1ccc(-c2nc(-c3ccc(NC(=O)c4ccncc4)cc3)no2)cc1OC	nt	nt	60	i	i	i
COc1ccc(CNC(=O)CN(c2ccc(C)cc2)S(=O)(=O)c2c(C)noc2C)cc1	i	i	44	i	i	i
